According to ChEMBL document CHEMBL1144556, “Design, synthesis, and SAR analysis of novel selective sigma1 ligands” (Bioorg Med Chem, 2007):

What was measured:
[1] = Displacement of [3H]DTG from sigma 2 receptor in guinea pig brain membrane; type: cell membranes, Cavia porcellus
Method in brief: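 Guinea pig brain membranes were incubated with test compounds, with 400 nM (+)-SKF10,047 added to mask σ1 sites. Incubation was in 50 mM Tris-HCl, pH 8.0, for 120 min at room temperature. Reactions were stopped with ice-cold 10 mM Tris-HCl, pH 8.0, and filtered through glass fiber filters presoaked in 0.5% poly(ethylenimine).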

[2] = organism: Cavia porcellus; experiment: Selectivity for sigma 1 receptor over sigma 2 receptor in guinea pig brain membranes; type: cell membranes; details: Membrane
[3] = molecular target: Sigma non-opioid intracellular receptor 1 (Cavia porcellus, UniProt Q60492); experiment: Displacement of [3H](+)-pentazocine from sigma 1 receptor in guinea pig brain membrane; type: cell membranes
Method in brief: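 Guinea pig brain (minus cerebella) membranes were homogenized in ice-cold 0.32 M sucrose, pH 7.4, washed in 10 mM Tris-HCl, pH 7.4, and stored at −80 °C. Tritiated (+)-pentazocine (28 Ci/mmol; Kd 1.6 ± 0.3 nM, n = 3) was incubated with test compounds from 10^-11 to 10^-5 M in Tris-HCl, pH 7.4, for 150 min at 37 °C. Haloperidol defined nonspecific binding. Reactions were stopped by filtration through PEI-presoaked glass fiber filters.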

Chain of Sigma non-opioid intracellular receptor 1 (Q60492 whole entry): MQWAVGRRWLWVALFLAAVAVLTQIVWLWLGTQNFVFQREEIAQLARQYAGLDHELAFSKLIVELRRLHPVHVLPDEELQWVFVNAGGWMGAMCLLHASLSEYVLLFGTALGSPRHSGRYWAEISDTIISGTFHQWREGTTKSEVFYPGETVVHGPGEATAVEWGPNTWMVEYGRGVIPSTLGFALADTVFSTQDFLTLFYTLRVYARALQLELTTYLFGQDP

C/C(=C\CN(C)Cc1ccccc1)c1ccc2ccccc2c1
Ki [1]: 873 nM | Ratio Ki [2]: 111 | Ki [3]: 7.88 nM

C/C(=C\CN(C)C)c1cccc2ccccc12
Ki [1]: 701 nM | Ratio Ki [2]: 6.87 | Ki [3]: 102 nM

C/C(=C\CN(C)C)c1ccc(-c2ccccc2)cc1
Ki [1]: 106 nM | Ratio Ki [2]: 75.7 | Ki [3]: 1.4 nM

CC(CCN(C)C)c1ccc2ccccc2c1 (stereo not given)
Ki [1]: 43.8 nM | Ratio Ki [2]: 22.5 | Ki [3]: 1.95 nM

CC(CCN(C)Cc1ccccc1)c1ccc(-c2ccccc2)cc1 (stereo not given)
Ki [1]: 591 nM | Ratio Ki [2]: 102 | Ki [3]: 5.8 nM

CC(CCN(C)Cc1ccccc1)c1ccc2ccccc2c1 (stereo not given)
Ki [1]: 139 nM | Ratio Ki [2]: 25.7 | Ki [3]: 5.4 nM

CN(C)CCC(C)(O)c1ccc2ccccc2c1 (racemic)
Ki [1]: 171 nM | Ratio Ki [2]: 6.8 | Ki [3]: 25 nM

CC(CCN(C)C)c1ccc2cc(O)ccc2c1 (racemic)
Ki [1]: 1330 nM | Ratio Ki [2]: 70 | Ki [3]: 19 nM

C/C(=C\CN(C)C)c1ccc2cc(O)ccc2c1
Ki [1]: 1390 nM | Ratio Ki [2]: 6.1 | Ki [3]: 229 nM

COc1ccc2cc(C(C)CCN(C)C)ccc2c1 (racemic)
Ki [1]: 60.4 nM | Ratio Ki [2]: 26.3 | Ki [3]: 2.3 nM

COc1ccc2cc(/C(C)=C/CN(C)C)ccc2c1
Ki [1]: 985 nM | Ratio Ki [2]: 46 | Ki [3]: 21.4 nM

CC(CCN(C)C)c1ccc(-c2ccccc2)cc1 (stereo not given)
Ki [1]: 161 nM | Ratio Ki [2]: 158 | Ki [3]: 1.02 nM

CC(CCN(C)C)c1cccc2ccccc12 (stereo not given)
Ki [1]: 205 nM | Ratio Ki [2]: 4.3 | Ki [3]: 47.2 nM

C/C(=C\CN(C)C)c1ccc2ccccc2c1
Ki [1]: 148 nM | Ratio Ki [2]: 7.5 | Ki [3]: 19.8 nM

C/C(=C\CN(C)Cc1ccccc1)c1ccc(-c2ccccc2)cc1
Ki [1]: 75.7 nM | Ratio Ki [2]: 12 | Ki [3]: 6.32 nM
